Experimental data collected from several papers.
Each line is one published result; the experiments were not run side by side.

SMILES	system	setting	quantity	result
C=C(C)[C@@H]1CC[C@]2(NCCN3CCS(=O)(=O)CC3)CC[C@]3(C)[C@H](CC[C@@H]4[C@@]5(C)CC=C(C6=CC[C@@](COc7ncccc7C#N)(C(=O)O)CC6)C(C)(C)[C@@H]5CC[C@]43C)[C@@H]12	human, plasma	oral, 100 mg, fed	AUC(0-inf)	43600 ng·h/mL
O=C1[O][Pt]2([NH][C@@H]3CCCC[C@H]3[NH]2)[O]C1=O (relative stereo)	cynomolgus monkey, plasma	oral, 10 mg/kg	Tmax	2 h
Cc1c(P(=S)(c2ccccc2)c2ccccc2)n2ccccc2[n+]1C/C=C/c1ccccc1	mouse, brain	intraperitoneal, 10 mg/kg	tissue/plasma ratio	0.33
c1cc([C@H]2CC[C@]3(CC2)OO[C@]2(O3)C3CC4CC(C3)CC2C4)ccc1OCCN1CCOCC1	human, plasma	oral, 400 mg, patients	AUC(0-inf)	6450 ng·h/mL
CC(=C/C=C/C(C)=C/C(=O)O)/C=C1\CCCc2ccccc21	human, plasma	oral, 5 mg, single dose, fasted, healthy volunteers	AUC(0-inf)	193 ng·h/mL
N=c1c2c(-c3ccccc3)c(-c3ccccc3)n(Cc3ccccc3)c2ncn1[C@H]1CC[C@H](O)CC1	male cynomolgus monkey, plasma	oral, 1 mg/kg, single dose	Tmax	~15 h
COc1ccc(C[C@@H]2NC(=O)[C@H]([C@@H](C)O)NC(=O)[C@@H]3[C@@H]4CCN3C(=O)[C@@H]3Cc5cn(c6ccc(F)cc56)CCCCCCN(Cc5ccc(cc5)CCNC(=O)[C@]5(C)CCCN5C2=O)C(=O)CCC(=O)N[C@@H](C)C(=O)N[C@H](CNC(=O)CCCCC[N+](C)(C)C)C(=O)N[C@@H](Cc2cccc(c2)CNC(=O)CO4)C(=O)N3)cc1	human, plasma	oral, 200 mg, single dose, healthy volunteers	AUC(0-inf)	0.556 µM·h
N=C(N)NCCC[C@@H](NC(=O)[C@@H](N)Cc1ccccc1)C(=O)N[C@@H](Cc1ccccc1)C(=O)N[C@@H](CCCCN)C(N)=O	human, plasma	subcutaneous, 5 mg, patients	AUC(0-t)	861 ng·h/mL
